From ChEMBL document CHEMBL3352559, “Synthesis and pharmacological investigation of aralkyl diamine derivatives as potential triple reuptake inhibitors” (Eur J Med Chem, 2014)

What was measured:
[1] = Acute toxicity in KM mouse assessed as survival at 600 mg/kg, po up to 14 days (reference value: 100%); type: organism-based; set-up: dose 600 mg/kg, route oral; conditions: in vivo
[2] = Clearance in Sprague-Dawley rat at 0.5 mg/kg, iv; conditions: in vivo
[3] = Elimination half life in Sprague-Dawley rat at 2 mg/kg, po; type: ADME, organism-based; set-up: dose 2 mg/kg, route oral; conditions: in vivo, read-out: beta t1/2 (converted)
Homo sapiens = species: Homo sapiens; assay: Displacement of [3H]GABA from GABA receptor (unknown origin) at 10 uM relative to control
Summary of the method: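 Outsourced CNS panel of 55 receptor binding assays run by Cerep. Compound tested at 10 μM, the default primary-binding concentration, with inhibition expressed relative to control. Inhibition above 50% taken as a significant effect.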

Salmonella typhimurium [4] = assay: Mutagenic activity in Salmonella typhimurium TA100 assessed as number of reversion mutation at 1000 ug/plate; type: toxicity, organism-based; conditions: salmonella enterica subsp. enterica serovar typhimurium
Summary of the method: (§1)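 Ames reversion test in Salmonella typhimurium TA98 and TA100, with and without rat liver S9 metabolic activation. Compound was dissolved in DMSO and added at 3–5000 μg/plate. Each dose, vehicle and positive control was plated in triplicate, and revertant colonies were counted.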

Salmonella typhimurium [5] = assay: Mutagenic activity in Salmonella typhimurium TA98 assessed as number of reversion mutation at 10 ug/plate; type: toxicity, organism-based; conditions: salmonella enterica subsp. enterica serovar typhimurium; summary of the method: as §1
Salmonella typhimurium [6] = assay: Mutagenic activity in Salmonella typhimurium TA100 assessed as number of reversion mutation at 5000 ug/plate; type: toxicity, organism-based; conditions: salmonella enterica subsp. enterica serovar typhimurium; summary of the method: as §1
[7] = Drug uptake in Sprague-Dawley rat brain at 0.5 mg/kg ip after 0.08 hrs
[8] = biological target: Kappa-type opioid receptor (Homo sapiens) (UniProt P41145); assay: Displacement of [3H]U69593 from human kappa opioid receptor at 10 uM relative to control
Summary of the method: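 Outsourced CNS receptor panel (55 binding assays); compound tested at 10 μM in primary radioligand binding; specific binding inhibition expressed relative to control, with >50% inhibition taken as a significant effect.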

[9] = Ratio of drug level in Sprague-Dawley rat brain to plasma at 0.5 mg/kg iv after 2 hrs; type: ADME, organism-based; set-up: dose 0.5 mg/kg, route intravenous; conditions: read-out: BPR

Chain of Kappa-type opioid receptor (Homo sapiens) (P41145 whole entry): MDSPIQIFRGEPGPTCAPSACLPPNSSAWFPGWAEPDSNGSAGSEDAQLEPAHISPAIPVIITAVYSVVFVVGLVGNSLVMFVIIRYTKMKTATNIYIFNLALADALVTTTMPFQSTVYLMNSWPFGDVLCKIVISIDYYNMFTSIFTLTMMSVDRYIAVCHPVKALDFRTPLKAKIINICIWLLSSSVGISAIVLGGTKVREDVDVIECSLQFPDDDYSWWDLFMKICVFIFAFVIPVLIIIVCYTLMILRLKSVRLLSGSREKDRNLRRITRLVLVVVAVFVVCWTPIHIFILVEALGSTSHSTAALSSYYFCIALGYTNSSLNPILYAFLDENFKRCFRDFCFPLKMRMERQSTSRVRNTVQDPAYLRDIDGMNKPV

CN(C)CCC(c1ccc(Cl)c(Cl)c1)N1CCOCC1 (stereo not given)
survival at 336 h [1]: 80% | clearance [2]: 100 mL/min/kg | half-life [3]: 4.5 h | inhibition (Homo sapiens): 9.8% | Activity (Salmonella typhimurium [4]): 87 | Activity (Salmonella typhimurium [5]): 32 | Activity (Salmonella typhimurium [6]): 77 | concentration at 0.08 h [7]: 1120 ng/mL | inhibition [8]: 11.2% | Kp at 2 h [9]: 16.4
